Rows were chosen to be rich in hits. Some 2.5% of all compounds tested hit in one or more screens of this group.
ADAM17 inh = inhibits human ADAM17 | P78536 | recombinant ADAM17, EDANS/DABCYL FRET peptide cleavage | inhibition, % at 6.95 µM | 0.83% of 370,000 active | AID 720648;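 active = inhibition above the mean of compounds lying between control limits plus 3 SD, set per campaign, cut at about 8.5% in these data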;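 note: 0% = DMSO-only wells as the low control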
NR2E3 ag-1 = activates human photoreceptor nuclear receptor NR2E3. Q9Y5X4. GST-NR2E3/biotin-RetCOR TR-FRET, 1536-well. inhibition of corepressor binding, % at 4.78 µM. 0.12% of 320,000 active. AID 2300;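 active = percent inhibition above the cutoff of mean plus 3 SD of all tested compounds, set per screening campaign, cut at about 20% in these data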;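 note: 0% = DMSO wells and 100% = biotin wells as full block of FRET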
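Test system – NR2E3–RetCOR corepressor complex · Quantity – NR2E3 fusion 1.35 nM · Buffer or medium – Tris pH 7.5 · Incubation – Compound–protein incubation for 5 h at 4 °C · Technique – TR-FRET, Eu(K)-anti-GST donor, streptavidin-D2 acceptor, ex 340, em 617/671 nm · Evaluation – percent inhibition of 671/617 nm emission ratio versus biotin and DMSO controls · Plate – 1536-well format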
NR2E3 ag-2 = activates human NR2E3 receptor | Q9Y5X4 | CHO-S Gal4-NCOR/VP16-NR2E3 two-hybrid, luciferase | inhibition of corepressor binding, % at 3.98 µM | 0.35% of 360,000 active | AID 602229;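 active = inhibition above the mean of all tested compounds plus 3 SD, cut at about 70% in these data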;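 note: 0% = DMSO with NR2E3 transfected cells and 100% = cells lacking NR2E3 construct; higher means lower luciferase signal from less NR2E3 corepressor binding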
proKLK7 act = proKLK7 (human) activation, primary screen; P49862; AID 652039; activation, % at 7 µM; purified proKLK7, EDANS-DABCYL substrate fluorescence; 100% is mature enzyme control, 0% vehicle; 0.9% of 370,000 active;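 active = activation above the mean of all tested compounds plus 3 SD, computed per campaign excluding outliers beyond control limits, cut at about 13% in these data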
Target sequence (P49862 whole entry, looked up): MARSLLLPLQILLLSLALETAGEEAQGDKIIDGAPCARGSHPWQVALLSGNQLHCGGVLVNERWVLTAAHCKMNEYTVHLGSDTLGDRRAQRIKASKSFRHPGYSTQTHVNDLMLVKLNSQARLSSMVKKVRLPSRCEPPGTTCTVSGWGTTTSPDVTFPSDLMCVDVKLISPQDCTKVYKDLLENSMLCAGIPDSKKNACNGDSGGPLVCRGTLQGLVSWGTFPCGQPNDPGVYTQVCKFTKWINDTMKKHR
JMJD2C inh = inhibitors of human GASC-1 (JMJD2C) demethylase; Q9H3R0; inhibition, % at 2.35 µM; GST-JMJD2C(1-420) H3K9me3 demethylation, DELFIA europium; 0.069% of 330,000 active;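 active = more than half of a compound's replicate wells show inhibition beyond 50%, single wells judged on their own value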;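 note: signal counts dimethyl H3K9 product captured on neutravidin plate; 0% = median of DMSO wells and 100% = 0.3 times that DMSO median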
Target sequence (Q9H3R0 1-420 limits assumed): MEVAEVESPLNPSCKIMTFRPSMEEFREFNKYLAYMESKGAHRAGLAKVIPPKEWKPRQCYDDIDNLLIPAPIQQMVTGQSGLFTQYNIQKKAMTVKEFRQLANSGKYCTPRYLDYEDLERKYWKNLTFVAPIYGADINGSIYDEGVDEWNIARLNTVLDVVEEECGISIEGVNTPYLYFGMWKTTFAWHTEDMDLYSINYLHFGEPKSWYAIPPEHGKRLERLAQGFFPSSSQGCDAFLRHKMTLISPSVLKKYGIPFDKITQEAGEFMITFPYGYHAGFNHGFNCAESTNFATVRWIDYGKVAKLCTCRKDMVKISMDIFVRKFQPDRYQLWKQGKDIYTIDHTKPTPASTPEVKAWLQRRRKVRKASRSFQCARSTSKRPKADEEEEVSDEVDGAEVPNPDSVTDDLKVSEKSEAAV
ADAM10 inh = inhibitors of human ADAM10. O14672. recombinant ADAM10, EDANS/DABCYL FRET peptide cleavage, 3 h. inhibition, % at 7 µM. 0.62% of 370,000 active;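 active = inhibition above a per-campaign cutoff equal to the mean of compounds falling between control-based bounds plus 3 SD, cut at about 20% in these data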;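 note: 0% = DMSO wells while the 100% control is not disclosed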
NR2E3 ag conf = NR2E3 agonism confirmed in two-hybrid assay; inhibition, % at 3.98 µM; shares compounds with NR2E3 ag-2; 51% of 2,300 active; CHO-S mammalian two-hybrid NR2E3-NCOR, luciferase luminescence; AID 624378;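 active = average inhibition above a cutoff equal to the mean inhibition of all tested compounds plus one SD, cut at about 70% in these data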;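 note: 0% = DMSO in NR2E3 cells and 100% = DMSO in cells lacking NR2E3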
VP16 counter = GAL4-VP16 reporter inhibition in NR2E3 agonist counterscreen. CHO-S GAL4-VP16 luciferase reporter, luminescence. shares compounds with NR2E3 ag-2. 29% of 2,300 active. inhibition, % at 3.98 µM. AID 624379;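 active = mean inhibition above a cutoff equal to the average over all tested compounds plus one standard deviation, cut at about 70% in these data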;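 note: luciferase from a UAS reporter driven by GAL4-VP16 transactivation; 0% = DMSO with VP16-transfected cells and 100% = DMSO with cells lacking VP16; higher means less reporter light so more repression of VP16 activity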
Starred values were filed as active, the others as inactive; / = not tested or not shown.

SMILES	ADAM17 inh	NR2E3 ag-1	NR2E3 ag-2	proKLK7 act	JMJD2C inh	ADAM10 inh	NR2E3 ag conf	VP16 counter
CCCCCN1CCCCC(NC(=O)c2ccccc2C)C1=O (stereo unspecified)	-0.8	/	/	0.1	/	-4.5	/	/
COc1ccc(-c2cc(=O)c3ccccc3[nH]2)cc1	-19.2	-1.3	-8.1	-0.1	5.2	-80.2	/	/
O=[N+]([O-])c1ccc(COP(=O)(O)OCc2ccc([N+](=O)[O-])cc2)cc1	3.1	1.7	-2.6	-0.3	2.7	2.2	/	/
COc1ccc(OC)c(Nc2nc(-c3c(C)nc4ncccn34)cs2)c1	-6.4	0.7	49.2	-0.9	-1.9	-22.7	-32.6	18.8
Cc1cc(NC(=O)CSc2nnc(-c3ccccc3)n2Cc2ccco2)no1	-5.3	-3.4	-32.3	-0.1	-4.4	-2.6	/	/
COC(=O)c1ccc2nc(Nc3nc4c(F)cc(F)cc4s3)sc2c1	-40.1	1.4	58.3	-4.6	13.0	-98.1	28.8	-46.8
COc1ccc(CCN(Cc2cccs2)S(=O)(=O)c2ccc(S(=O)(=O)N3CCCCCC3)cc2)cc1OC	-1.2	1.2	-10.8	-0.1	2.3	3.2	/	/
N#Cc1c(NC(=O)CSc2ncn[nH]2)sc2c1CCCCC2	0.3	2.2	46.3	0.6	2.1	7.1	/	/
O=C(CSc1nnnn1-c1ccc(O)cc1)Nc1ccc(N2CCOCC2)c(Cl)c1	1.0	2.7	97.5*	0.1	-2.2	8.2	98.0*	31.5
CNC(=S)N/N=C/c1cc(Br)cc(Br)c1O	-44.2	4.5	89.0*	-7.3	12.0	-128.0	-16.1	-24.4
CC(=O)Nc1ccc(OCc2cccc3ccccc23)cc1	1.0	1.0	48.5	0.2	0.3	6.1	46.5	44.3
CCOC(=O)c1cc(S(=O)(=O)Nc2cccc(OC)c2)cn1C	-4.2	0.4	53.9	-0.8	-1.0	2.5	25.1	28.1
CCc1ccc(NCc2ccc(OC)c(Cn3ccnc3)c2)cc1	-2.8	0.7	51.5	0.3	-2.1	2.9	25.7	24.6
O=C(OCC#CCSc1nnc(-c2cccc3ccccc23)o1)C1CC1	-12.6	/	/	/	/	-55.5	/	/
N#C/C(=C(\O)c1ccco1)c1ccccn1	-2.9	-0.2	-33.5	-0.4	6.9	6.0	/	/
CC(=NNC(=S)N1CCC1)c1ccccn1	3.4	/	75.3*	0.3	/	-11.2	-2.1	3.5
Cc1ccc2c(c1C)-c1c(ccc(C)c1C)C(=O)C2=O	0.7	/	60.4	-2.5	/	2.5	47.5	24.0
CC(C)(C)c1ccc(-c2noc(CCC(=O)NC3CC3)n2)cc1	-4.8	/	/	/	/	-3.6	/	/
O=c1oc2c3c4c(cc2s1)CCCN4CCC3	-2.4	0.6	-5.5	-0.9	4.5	-2.4	/	/
Cc1ccc(S(=O)(=O)N2CCOCC2)cc1NC(=O)COC(=O)c1ccc(Br)cc1	-4.4	/	-8.1	-0.7	7.8	-9.3	/	/
OCC[C@@H]1C[C@H](O)[C@@H](O)[C@@]2(OCc3cc(C(F)(F)F)ccc32)O1	1.8	/	8.6	1.1	/	2.5	/	/
CCOC(=O)c1cnc(-n2nc(C)cc2C)nc1NC(C)c1ccccc1 (stereo unspecified)	-3.5	-5.5	98.1*	0.5	-5.3	-4.9	14.4	4.5
O=S(=O)(Nc1ccc(Cl)cc1NS(=O)(=O)c1ccccc1)c1ccccc1	3.8	/	81.7*	0.2	/	18.2	95.2*	65.2
COc1ccccc1-c1cc(C(F)(F)F)nc(NCc2ccco2)n1	-13.4	-0.3	1.3	0.1	-3.4	-41.4	/	/
COc1ccc(-c2ccc(C(=O)NCc3ccncc3)c3occc23)c(C)c1	-41.8	/	81.6*	-3.8	/	-152.2	95.2*	81.7*
SMILES	ADAM17 inh	NR2E3 ag-1	NR2E3 ag-2	proKLK7 act	JMJD2C inh	ADAM10 inh	NR2E3 ag conf	VP16 counter
CN1CCN(c2ccc(NC(=O)N3CCc4ccccc43)cc2)CC1	0.5	-0.4	49.5	0.1	2.0	5.1	26.0	-32.3
CN(Cc1ccccc1)C(=O)Cn1c(=O)oc2cc(S(=O)(=O)NCc3ccccc3)ccc21	0.2	4.7	47.8	-0.6	-8.8	-11.9	17.2	41.5
CC(=O)c1c(C)[nH]c(C(=O)OCC(=O)c2ccc(Br)cc2)c1C	2.7	/	56.8	0.9	/	5.6	86.1*	56.4
CC(C)(C)c1ccc(CSc2nc(N)cc(=O)[nH]2)cc1	/	0.0	95.8*	/	178.0	/	76.2*	54.3
CN(C)S(=O)(=O)c1ccc(NC(=O)N2CCN(c3cccc(C(F)(F)F)c3)CC2)cc1	2.4	0.9	49.0	0.8	-3.8	-0.1	80.0*	69.2
COc1cc(/C=N/Nc2nc(Nc3ccccc3)nc(-n3nc(C)cc3C)n2)cc(OC)c1OC	-1.9	-1.1	67.9	-3.8	-11.4	-2.5	-13.7	-44.8
O=C(c1cc(COc2ccc3ncccc3c2)on1)N1CCCCCC1	-3.2	-1.6	71.4*	-0.2	21.9	-12.9	95.2*	75.9*
Nc1ccc2nc(-c3ccccn3)[nH]c2c1	-9.4	-4.1	-60.0	-1.2	2.8	-20.4	/	/
O=C(c1cc2sccc2n1Cc1ccc(F)cc1)N1CCN(c2nc3ccccc3s2)CC1	4.5	2.0	73.9*	-0.1	1.8	12.6	91.9*	63.7
CCCOc1ccc(Br)cc1CSC(=N)N	-0.4	-0.6	51.3	-0.3	-3.4	-6.0	45.8	49.5
CCOC(=O)Cc1cc(=O)[nH]c(/N=C(\N)Nc2ccc(C)c(C)c2)n1	-0.5	1.4	6.5	-0.1	12.5	2.5	/	/
COc1ccc(S(=O)(=O)N2CCOC2CNC(=O)C(=O)NCc2ccc(F)cc2)cc1OC (stereo unspecified)	-0.7	2.4	48.9	-0.6	0.2	2.1	9.9	11.8
CCC(C)[C@H]1CNC(=S)N1CCc1cc(C(F)(F)F)cc(C(F)(F)F)c1 (stereo partly specified)	6.0	1.6	47.8	-0.1	2.2	14.6	-3.6	16.8
COc1ccccc1C(=O)N(CCC1CCCN1C)c1nc2ccccc2s1 (stereo unspecified)	-6.5	7.9	64.6	0.0	-3.6	-7.8	30.4	-9.6
O=S(=O)(c1ccc2c(c1)C(O)c1ccccc1CC2)C(F)(F)F (stereo unspecified)	0.3	-0.5	56.4	0.5	5.7	8.9	56.9	53.3
CC(=O)Nc1ccc(OCc2cn(CC(=O)c3ccc(O)cc3)nn2)cc1	1.6	/	4.5	0.2	/	3.2	/	/

Compound activity (PubChem)
